In ChEMBL document CHEMBL4616673 (J Med Chem, 2020):
Activity calls are given as the source filed them. No cut-off for these calls is given here.

What was measured:
[1] = Acute toxicity in BALB/c mouse assessed as effect on lung at 400 mg/kg, po measured on day 14 by H and E staining based light microscopic analysis; assay type: organism-based; conditions: in vivo
Method in brief: (§1)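 Female and male BALB/c mice, 6-8 weeks old, dosed orally within 24 h at up to 400 mg/kg (free compound) or 800 mg/kg (nanocrystal). At the end of treatment, heart, liver, spleen, lung and kidney were sectioned, stained with H&E and imaged by light microscopy.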

Raji [2] = experiment: Induction of apoptosis in human Raji cells assessed as early apoptotic cells at 0.125 uM measured after 48 hrs by Annexin V-FITC staining based flow cytometry (reference value: 1 %); assay type: functional
Raji [3] = experiment: Antiproliferative activity against human Raji cells assessed as inhibition of cell proliferation at 0.02 to 0.156 uM measured after 48 hrs in presence of uridine by MTT assay; assay type: functional, cell-based
Method in brief: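 Raji cells treated with or without 500 μM uridine, viability by MTT. Cells seeded at 2-10 × 10^3 per well, treated 24 h later for 48 h. MTT (5 mg/mL) for 2-4 h, product dissolved overnight in 20% acidified SDS, absorbance at 570 nm. Mean ± SD.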

Raji [4] = experiment: Cell cycle arrest in human Raji cells assessed as accumulation at S phase at 0.031 uM measured after 24 hrs by propidium iodide/RNase staining based flow cytometry (reference value: 52%); assay type: functional
[5] = Acute toxicity in BALB/c mouse assessed as effect on blood BILT level at 400 mg/kg, po measured on day 14; assay type: organism-based; conditions: in vivo
Method in brief: (§2)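 BALB/c mice, female and male, 6-8 weeks old, given oral doses within 24 h, up to 400 mg/kg (free compound) or 800 mg/kg (nanocrystal formulation). Watched for body weight loss, diarrhea, anorexia, skin ulcer and toxic death. Serum biochemistry panel was run at the end of treatment.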

[6] = Acute toxicity in BALB/c mouse assessed as effect on blood CK level at 800 mg/kg, po measured on day 14; assay type: organism-based; conditions: in vivo; method in brief: as §2
[7] = Acute toxicity in BALB/c mouse assessed as effect on blood ALB level at 400 mg/kg, po measured on day 14; assay type: organism-based; conditions: in vivo; method in brief: as §2
[8] = Acute toxicity in BALB/c mouse assessed as effect on spleen at 800 mg/kg, po measured on day 14 by H and E staining based light microscopic analysis; assay type: organism-based; conditions: in vivo; method in brief: as §1
[9] = Acute toxicity in BALB/c mouse assessed as effect on blood CHO1 level at 400 mg/kg, po measured on day 14; assay type: organism-based; conditions: in vivo; method in brief: as §2
[10] = Acute toxicity in BALB/c mouse assessed as effect on liver at 400 mg/kg, po measured on day 14 by H and E staining based light microscopic analysis; assay type: organism-based; conditions: in vivo; method in brief: as §1
[11] = Acute toxicity in BALB/c mouse assessed as effect on blood GLU level at 400 mg/kg, po measured on day 14; assay type: organism-based; conditions: in vivo; method in brief: as §2
[12] = Acute toxicity in BALB/c mouse assessed as effect on blood LDH level at 400 mg/kg, po measured on day 14; assay type: organism-based; conditions: in vivo; method in brief: as §2
[13] = Acute toxicity in BALB/c mouse assessed as effect on blood LDLC level at 800 mg/kg, po measured on day 14; assay type: organism-based; conditions: in vivo; method in brief: as §2
Raji [14] = experiment: Induction of apoptosis in human Raji cells assessed as late apoptotic cells at 0.063 uM measured after 48 hrs by Annexin V-FITC staining based flow cytometry (reference value: 0.7 %); assay type: functional
[15] = Acute toxicity in BALB/c mouse assessed as effect on blood LDLC level at 400 mg/kg, po measured on day 14; assay type: organism-based; conditions: in vivo; method in brief: as §2
[16] = Toxicity in NOD-SCID nude mouse xenografted with human Raji cells assessed as death at 30 mg/kg/day, po administered 6 days a week for 3 weeks; assay type: organism-based; conditions: in vivo
Method in brief: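 Mice, 6-7 weeks old, injected s.c. with 1×10^7 Raji cells in serum-free medium plus basement membrane matrix. At 100–200 mm3 tumours, randomised (n=6). Oral dosing 6 days/week for 3 weeks: 30 mg/kg/d free compound suspended in 5% NMP/95% PEG400, or 40 or 80 mg/kg/d nanocrystal. Body weight and tumour volume measured every 3 days.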

Raji [17] = experiment: Induction of mitochondrial membrane potential loss in human Raji cells measured after 48 hrs by TMRM staining based fluorescence assay; assay type: functional, cell-based
Method in brief: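 Raji cells treated 48 h (CCCP as positive control), washed in PBS. Incubated with TMRM at 100 nM final for 15 min at 37 °C, fluorescence read at ex 510/em 580 nm. Mean ± SD.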

Raji [18] = experiment: Induction of apoptosis in human Raji cells assessed as early apoptotic cells at 0.031 uM measured after 48 hrs by Annexin V-FITC staining based flow cytometry (reference value: 1 %); assay type: functional
[19] = Acute toxicity in BALB/c mouse assessed as effect on blood ALT level at 800 mg/kg, po measured on day 14; assay type: organism-based; conditions: in vivo; method in brief: as §2
[20] = Acute toxicity in BALB/c mouse assessed as effect on kidney at 800 mg/kg, po measured on day 14 by H and E staining based light microscopic analysis; assay type: organism-based; conditions: in vivo; method in brief: as §1
[21] = Half life in Sprague-Dawley rat at 25 mg/kg, po administered via gavage by LC-MS analysis; assay type: ADME, organism-based; conditions: in vivo
Method in brief: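 Male Sprague-Dawley rats, fasted overnight, with jugular vein catheters for serial blood sampling. Single dose given by oral gavage (25 mg/kg) or tail-vein injection (5 mg/kg). Blood drawn at set times and centrifuged at once for plasma. Plasma drug levels measured by LC-MS. Parameters reported as means, n = 6.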

[22] = Acute toxicity in BALB/c mouse assessed as effect on heart at 400 mg/kg, po measured on day 14 by H and E staining based light microscopic analysis; assay type: organism-based; conditions: in vivo; method in brief: as §1
[23] = Acute toxicity in BALB/c mouse assessed as effect on blood CREA level at 800 mg/kg, po measured on day 14; assay type: organism-based; conditions: in vivo; method in brief: as §2
Raji [24] = experiment: Induction of ROS generation in human Raji cells assessed as increase in ROS level measured after 24 hrs by DHE dye based fluorescence microplate reader assay; assay type: functional, cell-based
Method in brief: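 Raji cells treated 24 h, harvested, stained with 10 μM DHE in pre-warmed PBS for 15 min in the dark. Fluorescence read on a plate reader at ex 510/em 600 nm. Mean ± SD.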

Raji [25] = experiment: Cell cycle arrest in human Raji cells assessed as accumulation at S phase at 0.125 uM measured after 24 hrs by propidium iodide/RNase staining based flow cytometry (reference value: 52%); assay type: functional
[26] = Acute toxicity in BALB/c mouse assessed as effect on blood CREA level at 400 mg/kg, po measured on day 14; assay type: organism-based; conditions: in vivo; method in brief: as §2
[27] = Acute toxicity in BALB/c mouse assessed as effect on blood BUN level at 400 mg/kg, po measured on day 14; assay type: organism-based; conditions: in vivo; method in brief: as §2
[28] = Acute toxicity in po dosed BALB/c mouse assessed as maximum tolerated dose; assay type: organism-based; conditions: in vivo
Method in brief: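 Acute oral dose-escalation in female and male BALB/c mice, 6-8 weeks old, dosed within 24 h. MTD is the highest dose without obvious side effects: body weight loss, diarrhea, anorexia, skin ulcer or toxic death.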

[29] = Acute toxicity in BALB/c mouse assessed as effect on blood TG level at 400 mg/kg, po measured on day 14; assay type: organism-based; conditions: in vivo; method in brief: as §2

Q: What does the source list for `O=C1c2ccccc2C(=O)c2c1nnn2-c1cc(F)c(-c2ccccc2F)c(F)c1`?
A: Activity [1]: Non-Toxic; Activity (Raji [2]): 4.1%; inhibition (Raji [3]): inactive; Activity (Raji [4]): 76.62%; Activity [5]: Non-Toxic; Activity [6]: Non-Toxic; Activity [7]: Non-Toxic; Activity [8]: Non-Toxic; Activity [9]: Non-Toxic; Activity [10]: Non-Toxic; Activity [11]: Non-Toxic; Activity [12]: Non-Toxic; Activity [13]: Non-Toxic; Activity (Raji [14]): 4.26%; Activity [15]: Non-Toxic; Activity [16]: Non-Toxic; Activity (Raji [17]): Dose-dependent effect; Activity (Raji [18]): 3.09%; Activity [19]: Non-Toxic; Activity [20]: Non-Toxic; half-life ([21]; Sprague-Dawley): 8.83 h; t1/2 [21]: 12.47 h; Activity [22]: Non-Toxic; Activity [23]: Non-Toxic; Activity (Raji [24]): Dose-dependent effect; Activity (Raji [25]): 86.31%; Activity [26]: Non-Toxic; Activity [27]: Non-Toxic; MTD ([28]; BALB/c, read-out: MTD): 400 mg/kg; MTD [28]: 800 mg/kg; Activity [29]: Non-Toxic
